Source: ChEMBL document CHEMBL1154914, “Orally bioavailable anti-HBV dinucleotide acyloxyalkyl prodrugs” (Bioorg Med Chem Lett, 2010)
The source made the active and inactive calls. No cut-off for these calls is given here.

How the values were obtained:
[1] = test system: Mus musculus; experiment: Toxicity against HBV infected mouse at 300-400 mg/kg, po QD for 14 days; format: organism-based; details: in vivo, 336 h
[2] = test system: Hepatitis B virus; experiment: Antiviral activity against ADV-resistant HBV N236T mutation infected in HepG2.2.15 cells assessed as nucleic acid and protein levels dosed daily for 9 days and measured 24 hrs after last treatment by Southern blot hybridization; format: functional, organism-based, HepG2 2.2.15; details: for EC50: Hepatitis B virus, HepG2 2.2.15
[3] = test system: Hepatitis B virus; experiment: Antiviral activity against wild type HBV infected in HepG2.2.15 cells assessed as nucleic acid and protein levels dosed daily for 9 days and measured 24 hrs after last treatment by Southern blot hybridization; format: functional, organism-based, HepG2 2.2.15; details: for EC50: Hepatitis B virus, HepG2 2.2.15
[4] = test system: Hepatitis B virus; experiment: Antiviral activity against 3TC-resistant HBV with polymerase M204V mutation infected in HepG2.2.15 cells assessed as nucleic acid and protein levels dosed daily for 9 days and measured 24 hrs after last treatment by Southern blot hybridization; format: functional, organism-based, HepG2 2.2.15; details: for EC50: Hepatitis B virus, HepG2 2.2.15
[5] = Half life in simulated gastric fluid after 1 hr by reverse phase HPLC; format: physicochemical
Procedure, shortened: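 Prodrug stock of 2 mg/200 μL DMSO, diluted 1:20 in USP simulated gastric fluid and held at 37 °C for 1 h. Timed aliquots were quenched with methanol, brought to pH 6.0 with NH4OAc/NaOH, centrifuged and concentrated. Read by reversed-phase C18 HPLC using a 30 min gradient from 0.1 M NH4OAc to 80:20 CH3CN:NH4OAc at 1 mL/min.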

[6] = test system: Hepatitis B virus; experiment: Antiviral activity against 3TC-resistant HBV with polymerase M204I mutation infected in HepG2.2.15 cells assessed as nucleic acid and protein levels dosed daily for 9 days and measured 24 hrs after last treatment by Southern blot hybridization; format: functional, organism-based, HepG2 2.2.15; details: for EC50: Hepatitis B virus, HepG2 2.2.15
[7] = Cytotoxicity against african green monkey Vero cells after 24 hrs by MTT assay; format: cell-based; details: chlorocebus sabaeus
[8] = test system: Hepatitis B virus; experiment: Antiviral activity against 3TC-resistant HBV with polymerase LMMV mutation infected in HepG2.2.15 cells assessed as nucleic acid and protein levels dosed daily for 9 days and measured 24 hrs after last treatment by Southern blot hybridization; format: functional, organism-based, HepG2 2.2.15; details: for EC50: Hepatitis B virus, HepG2 2.2.15
[9] = Cytotoxicity against human HFF cells after 24 hrs by MTT assay; format: cell-based
[10] = Cytotoxicity against MDBK cells after 24 hrs by MTT assay; format: cell-based, Bos taurus; details: cattle
[11] = test system: Hepatitis B virus; experiment: Antiviral activity against 3TC-resistant HBV with polymerase L180M mutation infected in HepG2.2.15 cells assessed as nucleic acid and protein levels dosed daily for 9 days and measured 24 hrs after last treatment by Southern blot hybridization; format: functional, organism-based, HepG2 2.2.15; details: for EC50: Hepatitis B virus, HepG2 2.2.15
[12] = test system: Hepatitis B virus; experiment: Antiviral activity against HBV infected in mouse assessed as liver HBV DNA level at 300-400 mg/kg, po QD for 14 days by Southern blotting; format: functional, organism-based
Procedure, shortened: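 HBV transgenic mice, pre-biopsied for liver HBV DNA and block-randomized (8/group). Dosed 300 to 400 mg/kg by oral gavage once daily for 14 days in 0.05 M citric acid pH 2.4 (0.1 mL per 20 g). Liver Southern blot with a 32P HBV genomic probe, hybridized overnight at 60°C and read by phosphorimaging. Viral DNA was ratioed to the transgene band (1.3 copies/cell). ADV was the positive control.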

[13] = test system: Hepatitis B virus; experiment: Antiviral activity against HBV infected in mouse assessed as reduction in liver HBV DNA level dosed po QD for 14 days by Southern blotting; format: functional, organism-based
Procedure, shortened: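 HBV transgenic mice, pre-biopsied for liver HBV DNA and block-randomized (8/group). Gavaged at 1, 5, 10 or 100 mg/kg once daily for 14 days in 0.05 M citric acid pH 2.4, against placebo and an ADV control. Liver taken after the last dose. HBV DNA by Southern blot with a 32P genomic probe and phosphorimaging, normalized to the transgene band (1.3 copies/cell).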

[14] = Half life in simulated intestinal fluid after 1 hr by reverse phase HPLC; format: physicochemical
Procedure, shortened: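 Prodrug stock (2 mg per 200 μL DMSO) diluted 1:20 into simulated intestinal fluid and held at 37 °C for 1 h. Aliquots at selected times were quenched with methanol, brought to pH 6.0 with NH4OAc/NaOH, centrifuged, concentrated and redissolved in 0.1 M NH4OAc. Analysed by reversed-phase C18 HPLC with photodiode-array detection, 0.1 M NH4OAc to 80:20 CH3CN:NH4OAc gradient over 30 min.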

## CO[C@@H]1[C@H](OP(=O)(OC[C@H]2O[C@@H](n3cnc4c(N)ncnc43)C[C@@H]2O)SCOC(=O)OC(C)C)[C@@H](CO)O[C@H]1n1ccc(=O)[nH]c1=O (stereo partly drawn) [INARIGIVIR SOPROXIL]
[1]
  Activity: Non-toxic
[2]
  EC90: 8.7 µM
  EC50: 2.8 µM
[3]
  EC90: 8.5 µM
  EC50: 2.5 µM
[4]
  EC90: 8.3 µM
  EC50: 2.4 µM
[5]
  half-life: > 1 h
[6]
  EC90: 9.2 µM
  EC50: 3 µM
[7]
  CC50 at 24 h: > 1000 µM
[8]
  EC90: 9.3 µM
  EC50: 3.1 µM
[9]
  CC50 at 24 h: > 1000 µM
[10]
  CC50 at 24 h: > 1000 µM
[11]
  EC90: 8.6 µM
  EC50: 2.1 µM
[12]
  Activity: Active
[13]
  Activity: Dose-dependent effect

## CO[C@@H]1[C@H](OP(=O)(OC[C@H]2O[C@@H](n3cnc4c(N)ncnc43)C[C@@H]2O)SCOC(=O)C(C)(C)C)[C@@H](CO)O[C@H]1n1ccc(=O)[nH]c1=O (stereo partly drawn)
[5]
  half-life: > 1 h
[7]
  CC50 at 24 h: > 1000 µM
[9]
  CC50 at 24 h: > 1000 µM
[10]
  CC50 at 24 h: > 1000 µM
[12]
  Activity: Active

## CC(C)(C)C(=O)OCOP(=O)(COCCn1cnc2c(N)ncnc21)OCOC(=O)C(C)(C)C [ADEFOVIR DIPIVOXIL]
[2]
  EC90: 29 µM
  EC50: 7.5 µM
[3]
  EC90: 7 µM
  EC50: 1.5 µM
[4]
  EC90: 7.2 µM
  EC50: 1.8 µM
[6]
  EC90: 8 µM
  EC50: 2 µM
[8]
  EC90: 8.3 µM
  EC50: 2.2 µM
[11]
  EC90: 8.2 µM
  EC50: 2.1 µM

## CO[C@@H]1[C@H](OP(=O)(S)OC[C@H]2O[C@@H](n3cnc4c(N)ncnc43)C[C@@H]2O)[C@@H](CO)O[C@H]1n1ccc(=O)[nH]c1=O (stereo partly drawn) [INARIGIVIR]
[5]
  half-life: < 0.25 h
[14]
  half-life: 1 h
[7]
  CC50 at 24 h: > 1000 µM
[9]
  CC50 at 24 h: > 1000 µM
[10]
  CC50 at 24 h: > 1000 µM

## Nc1ccn([C@@H]2CS[C@H](CO)O2)c(=O)n1 [LAMIVUDINE]
[2]
  EC90: 0.8 µM
  EC50: 0.2 µM
[3]
  EC90: 0.7 µM
  EC50: 0.2 µM
[4]
  EC90: >100 µM
  EC50: > 100 µM
[6]
  EC90: >100 µM
  EC50: > 100 µM
[8]
  EC90: >100 µM
  EC50: > 100 µM
[11]
  EC90: 20 µM
  EC50: 5.3 µM
